The source made the active and inactive calls. The rule behind the calls is not given here.
How the values were obtained:
Vibrio harveyi [1] = assay: Inhibition of AHL-mediated quorum sensing in Vibrio harveyi ATCC BAA-1118 at 0.5 ug/mL after 1.5 hrs by bioluminescence assay relative to control
In short: (§1)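 V. harveyi BB886 reporter, which emits light in response to extracellular AHL, was incubated with or without furanone at various concentrations (Surette method, modified). Bioluminescence was normalized to viable CFU to give relative bioluminescence versus untreated.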

Pseudomonas aeruginosa [2] = assay: Potentiation of ciprofloxacin-induced antibacterial activity against Pseudomonas aeruginosa PAO1 assessed as persister cells at 2 ug/mL after 3.5 hrs; type: functional, organism-based
In short: (§2)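 Isolated PAO1 persisters were given furanone at 2 µg/mL for 2 h. A portion of each sample then received 200 µg/mL ciprofloxacin for 3.5 h. Surviving persisters were counted as CFU.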

Pseudomonas aeruginosa [3] = assay: Antibacterial activity against Pseudomonas aeruginosa PAO1 assessed as viability of persister cells at 2 ug/mL after 2 hrs; type: functional
In short: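 Persisters isolated from P. aeruginosa PAO1 per an earlier protocol, exposed to furanone for 2 h. Viability was counted as CFU by plating on LB agar immediately after treatment.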

Vibrio harveyi [4] = assay: Toxicity in Vibrio harveyi ATCC BAA-1118 assessed as effect on cell viability after 1.5 hrs by bioluminescence assay; type: organism-based
In short: (§3)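 V. harveyi BB886 QS reporter was exposed to furanones at various concentrations in the bioluminescence assay. Viable cells were counted as CFU after treatment.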

Vibrio harveyi [5] = assay: Inhibition of AHL-mediated quorum sensing in Vibrio harveyi ATCC BAA-1118 after 1.5 hrs by bioluminescence assay; in short: as §1
Pseudomonas aeruginosa [6] = assay: Antibacterial activity against Pseudomonas aeruginosa PAO1 assessed as viability of persister cells at 2 ug/mL after 2 hrs
Vibrio harveyi [7] = assay: Toxicity in Vibrio harveyi ATCC BAA-1118 assessed as effect on cell viability up to 60 ug/mL after 1.5 hrs by bioluminescence assay; type: organism-based; in short: as §3
Vibrio harveyi [8] = assay: Inhibition of AHL-mediated quorum sensing in Vibrio harveyi ATCC BAA-1118 up to 60 ug/mL after 1.5 hrs by bioluminescence assay; in short: as §1
Pseudomonas aeruginosa [9] = assay: Antibacterial activity against Pseudomonas aeruginosa PAO1 assessed as viability of persister cells at 200 ug/mL after 3.5 hrs; type: functional, organism-based; in short: as §2
Vibrio harveyi [10] = assay: Inhibition of AHL-mediated quorum sensing in Vibrio harveyi ATCC BAA-1118 at 30 ug/mL after 1.5 hrs by bioluminescence assay; in short: as §1
Vibrio harveyi [11] = assay: Toxicity in Vibrio harveyi ATCC BAA-1118 assessed as effect on cell viability at 30 ug/mL after 1.5 hrs by bioluminescence assay; type: organism-based; in short: as §3
Vibrio harveyi [12] = assay: Toxicity in Vibrio harveyi ATCC BAA-1118 assessed as effect on cell viability up to 10 ug/mL after 1.5 hrs by bioluminescence assay; type: organism-based; in short: as §3
Vibrio harveyi [13] = assay: Inhibition of AHL-mediated quorum sensing in Vibrio harveyi ATCC BAA-1118 at 10 ug/mL after 1.5 hrs by bioluminescence assay relative to control; in short: as §1
Pseudomonas aeruginosa [14] = assay: Potentiation of ciprofloxacin-induced antibacterial activity against Pseudomonas aeruginosa PAO1 assessed as sensitive persister cells at 2 ug/mL after 3.5 hrs; type: functional; in short: as §2

SMILES | Activity (Pseudomonas aeruginosa [3]) | Activity (Vibrio harveyi [4]) | inhibition (Vibrio harveyi [5]) | Activity (Pseudomonas aeruginosa [6]) | also measured
O=C1OC(=C(Br)Br)C=C1CBr | inactive | Non-toxic |  |  | inhibition (Vibrio harveyi [1]): 91.2%; Activity (Pseudomonas aeruginosa [2]): Active
CC1=CC(=O)OC1=O |  | Non-toxic | inactive | inactive | 
COC1=CC(=O)OC1 |  |  |  | inactive | Activity (Vibrio harveyi [7]): Non-toxic; inhibition (Vibrio harveyi [8]): inactive
O=C(O)c1cn(C2CC2)c2cc(N3CCNCC3)c(F)cc2c1=O |  |  |  |  | Activity (Pseudomonas aeruginosa [9]): inactive
CC1=CC(=C(Br)Br)OC1=O | inactive |  | Dose-dependent effect |  | inhibition (Vibrio harveyi [10]): Active; Activity (Pseudomonas aeruginosa [2]): Active; Activity (Vibrio harveyi [11]): Toxic; Activity (Vibrio harveyi [12]): Non-toxic; inhibition (Vibrio harveyi [13]): 100%
CC1=C(Br)C(C(Br)Br)OC1=O (stereo unspecified) | 64.6% | Non-toxic | inactive |  | Activity (Pseudomonas aeruginosa [14]): 99.99%
O=C1OC(=C(Br)Br)C=C1C(Br)Br |  | Non-toxic |  | Active | inhibition (Vibrio harveyi [1]): 55.9%
CC1=C(Br)C(Br)(C(Br)Br)OC1=O (stereo unspecified) |  | Non-toxic | inactive | Active | 
O=C1O/C(=C\Br)C(Br)=C1CBr |  | Non-toxic | Active | Active | 

— ChEMBL document CHEMBL3091397, “Structural effects on persister control by brominated furanones” (Bioorg Med Chem Lett, 2013)
